Assay results taken from the array DNA melting data of Ke et al. (doi:10.1101/2024.01.08.574731).

Legend:
[1] = melting temperature; fluorescence melt of hairpins on a sequencing array, two-state fit, raised by 9.35 °C to match UV melts; conditions: sodium 0.088 M
Procedure, shortened: (§1)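 Melting temperature and folding enthalpy were derived from bootstrapped two-state fits. The fitted temperatures were raised by 9.35 °C to agree with UV melts, and four replicates were combined by inverse variance. The underlying data were Cy3 fluorescence images of library hairpins, with annealed Cy3 and quencher oligos, on a sequenced MiSeq flow cell in 50 mM Na-HEPES pH 8.0, 25 mM NaCl, taken in 2.5 °C steps up to 60 °C, normalised to pre-quench Cy3 and to control constructs.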

[2] = folding enthalpy; higher = less favourable; fluorescence melt of hairpins on a sequencing array, two-state fit; conditions: sodium 0.088 M
Procedure, shortened: as §1

Sequence | Tm [1] [°C] | folding enthalpy [2] [kcal/mol]
GCCTGGCGAAAGCGAGGC ((((.((....)).)))) | 68.2 | -26.8
GCCTGGCGAAAGCTATGC ((.(.((....)).).)) | 37.5 | -12.5
GCCTGGGGAAACCTAGGC ((((.((....)).)))) | 54.4 | -31.5
GCCTGTCCGAAAGGAGGC (((..(((....)))))) | 46.6 | -19.2
GCCTGTCGAAAGACTGGC (((.(((....))).))) | 61.2 | -39.1
GCCTGTGGAAACACAAGC ((.((((....)))).)) | 38.6 | -22.5
GCCTTACGAAAGTAGGGC (((.(((....))).))) | 57.3 | -37.1
GCCTTAGCGAAAGCTGGC (((..(((....)))))) | 51.5 | -21
GCCTTAGGAAACCAAGGC (((((.(....).))))) | 45.2 | -27.4
GCCTTAGGAAACTAGGGC (((.(((....))).))) | 45.5 | -34.3
GCCTTCCGAAAGGAGGC (((.(((....)))))) | 59.4 | -29.8
GCCTTCGAAAGAACAGGC ((((((....)))..))) | 40.9 | -26.7
GCCTTCGAAAGAACGGGC ((((((....)))..))) | 41 | -23
GCCTTCGAAAGAAGAGGC ((((((....)))..))) | 46 | -23.4
GCCTTCGGAAACAAAGGC (((((.(....).))))) | 41.9 | -27.5
GCCTTGAAAAAGGC (((((....))))) | 58.1 | -24.4
GCCTTGACGAAAGTCGGC (((..(((....)))))) | 50.3 | -16
GCCTTGCCGAAAGGCGGC (((..(((....)))))) | 67.5 | -10.8
GCCTTGCGAAAGCAGCGC ((..(((....)))..)) | 52.9 | -14.6
GCCTTGCGAAAGCAGGGC (((.(((....))).))) | 69 | -29.5
GCCTTGCGAAAGCATAGC ((..(((....)))..)) | 50.8 | -9.69
GCCTTGCGAAAGCCATGC ((.(.((....)).).)) | 27 | -3.66
GCCTTGCGAAAGCCTGGC (((..((....))..))) | 53.9 | -18.7
GCCTTGCGAAAGCGAAGC ((.(.((....)).).)) | 45 | -8.01
GCCTTGCGAAAGCGCGGC (((..((....))..))) | 57.1 | -18

Sequence | Tm [1] [°C] | folding enthalpy [2] [kcal/mol]
GCCTTGCGAAAGCTACGC ((.(.((....)).).)) | 46.3 | -10.2
GCCTTGCGAAAGCTTGGC (((..((....))..))) | 60 | -20.9
GCCTTGGGAAACCAGGGC (((.(((....))).))) | 52.7 | -46.8
GCCTTGGGAAACCGAGGC ((((.((....)).)))) | 56.6 | -39.8
GCCTTTCGAAAGAATGGC (((.(((....))).))) | 53 | -42.6
GCGAAAACTCGC ((((....)))) | 41.7 | -13.1
GCGAAACGTCGC ((((....)))) | 47.8 | -19.5
GCGAAAGGTCGC ((((....)))) | 41.4 | -14.1
GCGAAAGTTCGC ((((....)))) | 47.2 | -19.6
GCGAAATGTCGC ((((....)))) | 44.8 | -18.6
GCGAAATTTCGC ((((....)))) | 51.7 | -42.6
GCGAACACTCGC ((((....)))) | 45 | -23.5
GCGAACCGAAAGGTCGC (((.(((....)))))) | 67.5 | -31.8
GCGAACCTCGC ((((...)))) | 46 | -17.7
GCGAACGAAAGTTGACGC ((((((....)))..))) | 44.1 | -23
GCGAACGATCGC ((((....)))) | 41.1 | -21.1
GCGAACGCTCGC ((((....)))) | 59.6 | -12.2
GCGAACGGAAACACTCGC ((((..(....)..)))) | 32.3 | -21.9
GCGAACGGAAACGTCCGC (((.(((....))).))) | 54.6 | -40.2
GCGAACGTTCGC ((((....)))) | 55.8 | -39.5
GCGAACTATCGC ((((....)))) | 45.4 | -20.6
GCGAAGACGAAAGTCCGC (((..(((....)))))) | 52.4 | -31.9
GCGAAGCCGAAAGGCCGC (((..(((....)))))) | 58.8 | -20.2
GCGAAGCGAAAGCACCGC (((..((....))..))) | 43.8 | -9.92
GCGAAGCGAAAGCATGGC ((.(.((....)).).)) | 40 | -5.07

Sequence | Tm [1] [°C] | folding enthalpy [2] [kcal/mol]
GCGAAGCGAAAGCATTGC ((.(.((....)).).)) | 39.1 | -7.27
GCGAAGCGAAAGCCTCGC ((((.((....)).)))) | 57.8 | -18.5
GCGAAGCGAAAGCCTGGC ((.(.((....)).).)) | 34.1 | -5.56
GCGAAGCGAAAGCTTTGC ((.((((....)))).)) | 62.6 | -22.4
GCGAAGGCGAAAGCCCGC (((..(((....)))))) | 59.5 | -18.2
GCGAAGTATCGC ((((....)))) | 46.2 | -14.3
GCGAAGTGTCGC ((((....)))) | 49.6 | -13.9
GCGAATATTCGC ((((....)))) | 50.7 | -33.5
GCGAATCGAAAGATACGC (((.(((....))).))) | 55.5 | -44.5
GCGAATCGAAAGATCGC (((.(((....)))))) | 57.3 | -31.2
GCGAATGCGAAAGCACGC (((..(((....)))))) | 52.3 | -18.9
GCGAATGGAAACATCCGC (((.(((....))).))) | 45.4 | -23.1
GCGAATGGAAACATTCAC (.(((((....))))).) | 38.1 | -18.6
GCGAATTCTCGC ((((....)))) | 47.9 | -19.6
GCGAATTTCGC ((((...)))) | 48.8 | -24.8
GCGACAAATCGC ((((....)))) | 43.6 | -16.5
GCGACAATTCGC ((((....)))) | 44.8 | -17.2
GCGACACGAAAGTGACGC (((.(((....))).))) | 68.5 | -38.7
GCGACAGATCGC ((((....)))) | 47.9 | -20.7
GCGACAGGAAACCATCGC ((((..(....)..)))) | 35.8 | -17
GCGACAGGAAACTGTCAC (.(((((....))))).) | 43.8 | -16.6
GCGACATATCGC ((((....)))) | 49.9 | -23.4
GCGACCATCGC ((((...)))) | 46.4 | -17.6
GCGACCATTCGC ((((....)))) | 47.4 | -24.4
GCGACCCGTCGC ((((....)))) | 60.7 | -40.1

Sequence | Tm [1] [°C] | folding enthalpy [2] [kcal/mol]
GCGACCCTTCGC ((((....)))) | 51.1 | -26.3
GCGACCGAAAGGTGCCGC ((((((....)))..))) | 50.4 | -15.6
GCGACCGAAAGGTTTCGC ((((((....)))..))) | 49 | -24.1
GCGACCGGTCGC ((((....)))) | 62 | -55.6
GCGACCTGTCGC ((((....)))) | 68.3 | -26.5
GCGACCTTCGC ((((...)))) | 48.2 | -25.4
GCGACGAATCGC ((((....)))) | 49.6 | -13.1
GCGACGCGAAAGCATGGC ((.(.((....)).).)) | 40.4 | -9.76
GCGACGCGAAAGCCTAGC ((.(.((....)).).)) | 43.5 | -18.9
GCGACGCGAAAGCGCAGC ((..(((....)))..)) | 58.9 | -15.5
GCGACGCGAAAGCTTCGC ((((.((....)).)))) | 65.2 | -45.6
GCGACGGTCGC ((((...)))) | 48.7 | -28.4
GCGACGTCGAAAGACCGC (((..(((....)))))) | 50.6 | -25.4
GCGACTAATCGC ((((....)))) | 47.2 | -24.2
GCGACTAGTCGC ((((....)))) | 65.2 | -28.9
GCGACTATCGC ((((...)))) | 46.6 | -16.8
GCGACTATTCGC ((((....)))) | 47.4 | -19.3
GCGACTGCGAAAGCACGC (((..(((....)))))) | 48.8 | -15.3
GCGACTGGAAACAGCCGC (((.(((....))).))) | 56.2 | -51.9
GCGACTTATCGC ((((....)))) | 48.8 | -24.1
GCGAGACATCGC ((((....)))) | 55.1 | -8
GCGAGACGAAAGTCACGC (((.(((....))).))) | 68.5 | -31.5
